Measured values published in ChEMBL document CHEMBL3792359, “Discovery of Orally Available Prodrugs of the Glutamate Carboxypeptidase II (GCPII) Inhibitor 2-Phosphonomethylpentanedioic Acid (2-PMPA)” (J Med Chem, 2016).

Columns and labels:
[1] = Metabolic stability in mouse plasma assessed as compound remaining at 10 uM after 1 hr by LC/MS/MS analysis; assay type: ADME, cell-free; details: read-out: Stability
Method in brief: (§1)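 Prodrug at 10 µM spiked into mouse or human plasma or liver microsomes, incubated at 37 °C on an orbital shaker. Triplicate aliquots taken at 0, 30 and 60 min, quenched with 3 volumes of ice-cold acetonitrile containing losartan internal standard, vortexed, spun 12000 g for 10 min. Parent disappearance followed by LC/MS/MS and reported as % remaining at 1 h.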

[2] = Metabolic stability in mouse liver microsomes assessed as compound remaining at 10 uM after 1 hr by LC/MS/MS analysis; assay type: ADME; details: read-out: Stability; method in brief: as §1
[3] = Metabolic stability in human plasma assessed as compound remaining at 10 uM after 1 hr by LC/MS/MS analysis; assay type: ADME, cell-free; details: read-out: Stability; method in brief: as §1
[4] = Metabolic stability in human liver microsomes assessed as compound remaining at 10 uM after 1 hr by LC/MS/MS analysis; assay type: ADME; details: read-out: Stability; method in brief: as §1
[5] = Chemical stability of compound; assay type: physicochemical
Plasma [6] = assay: Prodrug activation in mouse plasma assessed as 2-phosphonomethylpentanedioic acid formation at 30 mg/kg administered via oral gavage after 30 mins by LC/MS/MS analysis; assay type: organism-based; details: in vivo, 0.5 h
Method in brief: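 Mice given prodrug orally at 30 mg/kg (equivalent of 1), 10 mL/kg volume; blood taken at 30 min, N=3. Plasma extracted with methanol containing 2-PMSA internal standard. Released 1 measured selectively after mild MTBSTFA derivatization (~60 °C, 40 min) by LC/MS/MS. Total prodrug plus metabolites measured separately after n-butanol/3N HCl derivatization (60°C, 30 min), which converts all species to butyl esters of 1.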

Mus musculus [7] = assay: AUC (0 to t) in mouse assessed as 2-phosphonomethylpentanedioic acid at 30 mg/kg administered via oral gavage measured after 15 mins to 4 hrs by LC/MS/MS analysis; assay type: ADME, organism-based; set-up: time upper 4 hr, dose 30 mg/kg, time lower 0.25 hr, route oral; details: in vivo
Method in brief: (§2)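 Mice dosed orally at 30 mg/kg (equivalent of 1), 10 mL/kg dosing volume. Cardiac-puncture blood at 0, 15, 30 min, 1, 2, 4 h, n=3 per time point; plasma stored at -80°C. Methanol precipitation with 2-PMSA internal standard, then mild MTBSTFA derivatization (~60 °C, 40 min) so only free 1 is measured by LC/MS/MS. Cmax/Tmax observed; AUC to last sample by log-linear trapezoidal rule.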

Canis familiaris [8] = assay: AUC (0 to t) in beagle dog assessed as 2-phosphonomethylpentanedioic acid at 10 mg/kg administered via oral gavage measured after 30 mins to 8 hrs by LC/MS/MS analysis; assay type: ADME, organism-based, Canis lupus familiaris; set-up: dose 10 mg/kg, time upper 8 hr, time lower 0.5 hr, route oral; details: in vivo
Method in brief: (§3)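 Single beagle dog given oral dose of 10 mg/kg (expressed as equivalent of 1). Jugular venipuncture blood at 0, 30 min, 1, 2, 4, 6, 8 h into potassium oxalate/NaF tubes, kept on wet ice, spun 3000 x g, 4°C, 5 min; plasma frozen at -60 to -80°C. LC/MS/MS. Cmax and Tmax taken as observed values; AUC to last sample by log-linear trapezoidal rule.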

Canis familiaris [9] = assay: Cmax in beagle dog assessed as 2-phosphonomethylpentanedioic acid at 10 mg/kg administered via oral gavage measured after 30 mins to 8 hrs by LC/MS/MS analysis; assay type: ADME, organism-based, Canis lupus familiaris; set-up: dose 10 mg/kg, route oral; details: in vivo; method in brief: as §3
Canis familiaris [10] = assay: Tmax in beagle dog assessed as 2-phosphonomethylpentanedioic acid at 10 mg/kg administered via oral gavage measured after 30 mins to 8 hrs by LC/MS/MS analysis; assay type: ADME, organism-based, Canis lupus familiaris; details: in vivo; method in brief: as §3
Mus musculus [11] = assay: Cmax in mouse assessed as 2-phosphonomethylpentanedioic acid at 30 mg/kg administered via oral gavage measured after 15 mins to 4 hrs by LC/MS/MS analysis; assay type: ADME, organism-based; set-up: dose 30 mg/kg, route oral; details: in vivo; method in brief: as §2
Mus musculus [12] = assay: Tmax in mouse assessed as 2-phosphonomethylpentanedioic acid at 30 mg/kg administered via oral gavage measured after 15 mins to 4 hrs by LC/MS/MS analysis; assay type: ADME, organism-based; details: in vivo; method in brief: as §2
[13] = AUC (0 to t hrs) in mouse at 30 mg/kg administered via oral gavage measured after 15 mins to 4 hrs by LC/MS/MS analysis; assay type: ADME, organism-based; set-up: time lower 0.25 hr, dose 30 mg/kg, time upper 4 hr, route oral; details: in vivo
Method in brief: (§4)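 Mice were dosed by oral gavage at 30 mg/kg (parent-drug equivalent) in 10 mL/kg. Blood was taken by cardiac puncture at 0, 15 and 30 min and 1, 2 and 4 h, n=3 per time point. Plasma was stored at -80 °C and the released parent drug measured by LC/MS/MS. Cmax and Tmax are observed values; AUC is the log-linear trapezoidal AUClast.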

[14] = Tmax in mouse at 30 mg/kg administered via oral gavage measured after 15 mins to 4 hrs by LC/MS/MS analysis; assay type: ADME, organism-based; details: in vivo; method in brief: as §4
[15] = AUC (0 to t hrs) in mouse at 10 mg/kg administered via oral gavage measured after 15 mins to 4 hrs by LC/MS/MS analysis; assay type: ADME, organism-based; set-up: dose 10 mg/kg, time 0.25-4 hr, route oral; details: in vivo
[16] = Cmax in mouse at 30 mg/kg administered via oral gavage measured after 15 mins to 4 hrs by LC/MS/MS analysis; assay type: ADME, organism-based; set-up: dose 30 mg/kg, route oral; details: in vivo; method in brief: as §4
Plasma [17] = assay: Plasma concentration in rhesus monkey at 10 mg/kg, po measured at 0.25 to 2 hrs post dose; assay type: ADME, organism-based, Macaca mulatta; details: in vivo
[18] = Cmax in mouse at 10 mg/kg administered via oral gavage measured after 15 mins to 4 hrs by LC/MS/MS analysis; assay type: ADME, organism-based; set-up: dose 10 mg/kg, route oral; details: in vivo

remaining at 1 h, 10 µM [1] [%] | remaining at 1 h, 10 µM [2] [%] | remaining at 1 h, 10 µM [3] [%] | remaining at 1 h, 10 µM [4] [%] | Drug metabolism (Plasma [6]) [µM] | SMILES | other results
0 | 0 | 29 | 0 | – | COC(=O)CCC(CP(=O)(OCOC(=O)C(C)(C)C)OCOC(=O)C(C)(C)C)C(=O)OC (configuration not stated) | –
– | – | – | – | – | CC(C)OC(=O)OCOP(=O)(CC(CCC(=O)O)C(=O)O)OCOC(=O)OC(C)C (configuration not stated) | Stability [5]: Unstable
0.1 | 0.1 | 0 | 0 | – | COC(=O)CCC(CP(=O)(OCOC(=O)OC(C)C)OCOC(=O)OC(C)C)C(=O)OC (configuration not stated) | –
3 | 0 | 61 | 26 | 0.54 | CCOC(=O)C(CCC(=O)O)CP(=O)(OCOC(=O)C(C)(C)C)OCOC(=O)C(C)(C)C (configuration not stated) | –
86 | 101 | 96 | 103 | – | COC(=O)CCC(CP(=O)(O)O)C(=O)OC (configuration not stated) | –
0 | 0 | 79 | 0 | 15.8 | CC(C)(C)C(=O)OCOC(=O)C(CCC(=O)O)CP(=O)(OCOC(=O)C(C)(C)C)OCOC(=O)C(C)(C)C (configuration not stated) | –
0 | 0 | 48 | 0 | 15.66 | CC(C)OC(=O)OCOC(=O)C(CCC(=O)O)CP(=O)(OCOC(=O)OC(C)C)OCOC(=O)OC(C)C (configuration not stated) | AUCt (Mus musculus [7]): 35.9 µM·h; AUCt (Canis familiaris [8]): 126 µM·h; Cmax (Canis familiaris [9]): 51100 nM; Tmax (Canis familiaris [10]): 1 h; Cmax (Mus musculus [11]): 15100 nM; Tmax (Mus musculus [12]): 0.5 h
0 | 0 | 80 | 32 | 0.49 | CCOC(=O)C(CCC(=O)O)CP(=O)(OCOC(=O)OC(C)C)OCOC(=O)OC(C)C (configuration not stated) | –
0 | 0 | 18 | 0 | – | CCOC(=O)CCC(CP(=O)(OCOC(=O)C(C)(C)C)OCOC(=O)C(C)(C)C)C(=O)OCC (configuration not stated) | –
0 | 0 | 82 | 54 | 0.74 | COC(=O)C(CCC(=O)O)CP(=O)(OCOC(=O)C(C)(C)C)OCOC(=O)C(C)(C)C (configuration not stated) | –
59 | 83 | 73 | 88 | – | CCOC(=O)CCC(CP(=O)(O)O)C(=O)OCC (configuration not stated) | –

SMILES | remaining at 1 h, 10 µM [1] [%] | remaining at 1 h, 10 µM [2] [%] | remaining at 1 h, 10 µM [3] [%] | remaining at 1 h, 10 µM [4] [%] | Drug metabolism (Plasma [6]) [µM] | other results
O=C(O)CCC(CP(=O)(O)O)C(=O)O (configuration not stated) | 85 | 100 | 83 | 91 | – | AUC(0-t) [13]: 1.94 µM·h; Tmax [14]: 1 h; AUC(0-t) [15]: 0.6 µM·h; Cmax [16]: 860 nM; concentration (Plasma [17]): 180 nM; Cmax [18]: 280 nM
